ERAP1 inh: blocks human ERAP1 aminopeptidase activity. inhibition, % at 10.7 µM. recombinant ERAP1, Leu-AMC fluorescence, 60 min. 340,000 tested, 0.15% active. AID 652197. Q9NZ08;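 active = mean replicate inhibition of at least 30%, or all replicates individually reaching that 30% level; inactive = mean below 30% and not every replicate reaching it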;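 note: 0% = neutral control wells and 100% = L-leucinethiol positive control wells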
Target sequence (Q9NZ08 whole entry, looked up): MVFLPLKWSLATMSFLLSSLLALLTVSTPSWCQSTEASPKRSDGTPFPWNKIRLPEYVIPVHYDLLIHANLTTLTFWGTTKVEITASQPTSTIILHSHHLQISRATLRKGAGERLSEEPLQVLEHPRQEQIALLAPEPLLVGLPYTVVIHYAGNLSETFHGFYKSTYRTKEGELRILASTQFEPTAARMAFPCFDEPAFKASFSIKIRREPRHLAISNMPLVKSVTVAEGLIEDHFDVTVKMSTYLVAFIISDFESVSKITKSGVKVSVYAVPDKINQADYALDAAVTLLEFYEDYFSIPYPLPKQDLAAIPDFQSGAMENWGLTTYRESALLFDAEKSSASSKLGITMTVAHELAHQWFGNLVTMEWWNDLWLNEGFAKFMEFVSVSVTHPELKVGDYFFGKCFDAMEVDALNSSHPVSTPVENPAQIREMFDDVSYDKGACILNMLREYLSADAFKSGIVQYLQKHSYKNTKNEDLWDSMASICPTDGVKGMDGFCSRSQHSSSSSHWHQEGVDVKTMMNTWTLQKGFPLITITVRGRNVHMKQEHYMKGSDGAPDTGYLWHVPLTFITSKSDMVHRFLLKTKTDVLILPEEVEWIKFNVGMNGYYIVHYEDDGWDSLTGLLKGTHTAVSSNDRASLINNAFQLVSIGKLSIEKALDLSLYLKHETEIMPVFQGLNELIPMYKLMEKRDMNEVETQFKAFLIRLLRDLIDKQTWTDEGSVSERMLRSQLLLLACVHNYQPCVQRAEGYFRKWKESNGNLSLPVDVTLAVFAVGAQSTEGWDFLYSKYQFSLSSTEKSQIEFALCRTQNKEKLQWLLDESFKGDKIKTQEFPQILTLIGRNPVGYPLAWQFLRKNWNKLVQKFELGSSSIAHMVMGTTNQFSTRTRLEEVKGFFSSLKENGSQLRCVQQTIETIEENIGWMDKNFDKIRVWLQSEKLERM
S100A4 inh HTS: inhibitors of human S100A4 binding to myosin IIA peptide | AID 652163 | P26447 | 360,000 tested, 0.14% active | inhibition, % at 10.7 µM | S100A4/TAMRA-MyoIIA peptide fluorescence polarization;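 active = mean inhibition of at least 70% across replicates, with every replicate also reaching that level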
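assay system = human S100A4 monomer with TAMRA-labelled myosin IIA peptide | also added = labelled myosin peptide probe, 5 nM | incubation = 5 min between mix addition and reading | control set = DMSO and TFP controls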
SIRT5 inh: inhibitors of human sirtuin-5 desuccinylase; Purified SirT5, succinyl-peptide AMC, trypsin-coupled fluorescence; 330,000 tested, 1.1% active; inhibition, % at 15 µM; Q9NXA8; AID 652115; in the data active = inhibition above about 15%
F508del corr: correctors of CFTR F508del function in bronchial epithelial cells. CFBE cells, YFP halide quenching; stimulated with forskolin plus potentiator P3; % fluorescence drop versus neutral controls. activity (quench increase), % at 7.58 µM. 350,000 tested, 0.36% active. AID 720511;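 active = mean added fluorescence quench of at least 8% versus neutral control, with both replicates also reaching 8%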;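 note: cells transiently co-express mutant CFTR-F508del with the halide-sensitive YFP; corrector assay measuring rescue of mutant channel to the surface after 24 h compound exposure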
Ecoli rRNA inh: selective bacterial rRNA inhibition in E. coli. E. coli WT GFP vs humanized-ribosome RFP mutants, fluorescence, 24 h; hits give low values; DMSO median 0, no signal -100. GFP signal change (wild-type ribosome), % (no concentration beside the values). 350,000 tested, 1.6% active. AID 720706;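 active = significant combined selectivity score with lowered wild-type GFP, culture density cut under 30%, mutant RFP and density less affected; inactive = any of these conditions unmet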
Numbers without * were called inactive; nt = not tested or not shown; ! = repeats disagree. Rows were chosen to be rich in hits. Some 3.1% of all compounds tested hit in one or more screens of this group.

SMILES	ERAP1 inh	S100A4 inh HTS	SIRT5 inh	F508del corr	Ecoli rRNA inh
C[C@@H]1CN([C@@H](C)CO)C(=O)c2cc(NC(=O)Nc3cccc4ccccc34)ccc2O[C@@H](C)CCCCO[C@@H]1CN(C)Cc1ccc2c(c1)OCO2	nt	nt	nt	8.8*	-3.6
C[C@@H]1CCCCO[C@H](CN(C)Cc2ccc(C(F)(F)F)cc2)[C@@H](C)CN([C@@H](C)CO)C(=O)c2cc(NS(=O)(=O)c3ccc(F)cc3)ccc2O1	-0.4	-6.4	19.5*	2.6	-3.5
Cc1ccc(NS(=O)(=O)c2ccc(NC(=O)C3CC3)cc2)cc1C	1.2	-7.9	-3.4	-0.8	-23.6*
O=C(CNC(=S)N(Cc1ccccc1)Cc1ccccc1F)NCc1ccccc1	-2.5	2.2	-1.6	1.6	-28.6
C[C@@H]1CN([C@H](C)CO)C(=O)c2cccc(N(C)C)c2O[C@@H]1CN(C)Cc1ccc(Oc2ccccc2)cc1	-1.3	10.3	nt	-0.1	-3.0
COc1cccc(C(=O)Nc2ccc3c(c2)C(=O)N(C)C[C@@H](OC)[C@@H](C)CN(CCc2ccccc2)[C@@H](C)CO3)c1	nt	-19.2	15.4*	-2.6	-0.3
O=C(C1CC1)N1C[C@H]2[C@@H](c3ccccc31)[C@@H](CO)N2C(=O)Nc1cccc(F)c1	-0.9	43.9	11.5	-1.4	-0.3
CC(=O)[C@@]1(O)CC[C@H]2[C@@H]3CCC4=CC(=O)CC[C@]4(C)[C@H]3[C@@H](O)C[C@@]21C	-1.3	1.7	-2.5	4.7	nt
COc1ccc(C(=O)Nc2cc(=O)[nH]c3ncnn23)cc1	-6.7	5.8	31.0*	1.2	5.6
C[C@@H]1CN([C@@H](C)CO)C(=O)c2cccc(NC(=O)c3ccc(-c4nccs4)cc3)c2O[C@@H]1CN(C)Cc1ccc(Oc2ccccc2)cc1	-5.6	-1.5	12.3	-2.8	1.1
COc1ccc(C(=O)NC(=S)NC(C)c2ccccc2)cc1 (stereo unspecified)	4.1	1.8	-4.3	1.3	-32.3*
Cc1cccc(N(C)S(=O)(=O)c2ccc(-c3cc(C)no3)s2)c1	2.7	25.2	-7.7	11.9*	-31.3
COc1ccccc1-c1cnc2c(c1)C(=O)N([C@H](C)CO)C[C@H](C)[C@H](CN(C)CC1CCOCC1)O2	-1.8	5.8	-0.6	-1.8	-3.9
CC(C)C#Cc1cnc2c(c1)C(=O)N([C@@H](C)CO)C[C@@H](C)[C@H](CN(C)Cc1ccccn1)O2	0.5	-3.6	21.1*	0.5	1.7
Cc1ccccc1NC(=O)c1ccco1	19.4	-1.5	-1.9	0.0	18.9
CN1CCN(C(=O)C[C@@H]2C[C@H]3c4cc(NS(C)(=O)=O)ccc4O[C@H]3[C@H](CO)O2)CC1	-1.1	15.1	0.5	-0.6	0.8
Cc1cc(C)c(C(=O)N2CCCC(Nc3ccc(F)cc3)C2)o1 (stereo unspecified)	0.4	-2.3	3.6	1.5	-3.1
CC(=O)N(C)C[C@H]1Oc2cc(C3=CCCCC3)ccc2S(=O)(=O)N([C@@H](C)CO)C[C@@H]1C	nt	nt	nt	-3.5	1.0
Cc1ncc(CN2CCC(CO)(Cc3ccccc3)CC2)s1	nt	3.7	17.7*	0.5	9.9
NC[C@H]1O[C@@H](n2ccc(N)nc2=O)[C@H](O)[C@@H]1O	-1.4	8.2	-2.3	-3.8	11.6
O=C(NCc1ccccc1)C(c1ccncc1)n1c(=O)c(-c2cc3ccccc3[nH]2)nc2ccccc21 (stereo unspecified)	nt	-6.3	-0.3	-0.7	-49.4
CCCC(=O)NC1=C(Cl)C(=O)c2ccccc2C1=O	2.8	3.4	4.3	45.0*	nt
c1ccc(CCC2Cc3ccccc3N2)cc1 (stereo unspecified)	-1.3	-39.7	15.1*	-0.6	6.4
C[C@@H]1CN([C@H](C)CO)C(=O)c2cc(-c3ccc(F)cc3)cnc2O[C@H]1CN(C)C(=O)Cc1ccccn1	1.8	-1.5	23.0*	0.1	2.2
C[C@@H]1CN([C@H](C)CO)C(=O)Cc2cc(NC(=O)C3CCCCC3)ccc2O[C@@H]1CN(C)Cc1ccc(-c2ccccc2)cc1	0.6	2.1	102.3*	-1.5	1.9
C[C@H](CO)N1C[C@H](C)[C@@H](CN(C)C(=O)Nc2ccc3c(c2)OCO3)Oc2c(NC(=O)NC3CCCCC3)cccc2C1=O	nt	nt	nt	nt	0.9
C=CCn1c(-c2cc3c(s2)CCC(CC)C3)n[nH]c1=S (stereo unspecified)	-0.3	-4.0	-0.6	-1.8	-38.1*
CCN(Cc1ccccc1)S(=O)(=O)c1cc(C(=O)c2c(N)n(C)c(=O)n(C)c2=O)ccc1OC	1.0	-5.8	0.7	1.3	-37.4*
